Assays:
[1] = biological target: Delta-type opioid receptor (Rattus norvegicus, UniProt P33533); test: Displacement of [3H]Ile5,6deltorphin-2 from delta opioid receptor in Wistar rat brain
In short: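 Competition binding on crude male Wistar rat forebrain membranes (0.2-0.5 mg protein/tube) in 50 mM Tris-HCl pH 7.4. Filtration, scintillation counting. Ki from nonlinear fit plus Cheng-Prusoff. Mean ± SEM, ≥3 independent runs in duplicate.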

[2] = (§1) Half life in rat brain membrane homogenate; format: ADME
[3] = species on record: Rattus norvegicus; test: as §1; format: ADME

Sequence of Delta-type opioid receptor (P33533 whole entry): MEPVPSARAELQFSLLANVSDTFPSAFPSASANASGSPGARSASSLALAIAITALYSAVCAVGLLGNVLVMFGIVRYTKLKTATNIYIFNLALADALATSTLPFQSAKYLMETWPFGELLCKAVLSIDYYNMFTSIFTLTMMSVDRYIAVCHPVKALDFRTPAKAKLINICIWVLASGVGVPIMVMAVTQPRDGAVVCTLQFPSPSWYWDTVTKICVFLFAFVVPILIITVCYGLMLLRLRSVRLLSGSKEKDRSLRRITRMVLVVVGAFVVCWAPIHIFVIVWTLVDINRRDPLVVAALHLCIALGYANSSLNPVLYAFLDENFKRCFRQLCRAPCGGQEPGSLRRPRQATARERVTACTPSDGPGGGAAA

Row | SMILES | Ki [1] [µM] | half-life [2] [h] | t1/2 [3] [h]
1 | NC(=O)[C@H](Cc1ccccc1)NC(=O)[C@H](Cc1ccccc1)NC(=O)[C@@H]1CCC[C@@H]1NC(=O)[C@@H](N)Cc1ccc(O)cc1 | > 10 |  | 
2 | NC(=O)[C@H](Cc1ccccc1)NC(=O)[C@H](Cc1ccccc1)NC(=O)[C@H]1CCC[C@H]1NC(=O)[C@@H](N)Cc1ccc(O)cc1 | 4.8 | > 12 | 
3 | NC(=O)[C@H](Cc1ccccc1)NC(=O)[C@H](Cc1ccccc1)NC(=O)[C@H]1CCCC[C@H]1NC(=O)[C@@H](N)Cc1ccc(O)cc1 | 0.812 | > 12 | 
4 | NC(=O)[C@H](Cc1ccccc1)NC(=O)[C@H](Cc1ccccc1)NC(=O)[C@@H]1CCCC[C@@H]1NC(=O)[C@@H](N)Cc1ccc(O)cc1 | > 10 |  | 
5 | NC(=O)[C@H](Cc1ccccc1)NC(=O)[C@H](Cc1c[nH]c2ccccc12)NC(=O)[C@H]1CCC[C@@H]1NC(=O)[C@@H](N)Cc1ccc(O)cc1 | 3.08 |  | 
6 | NC(=O)[C@H](Cc1ccccc1)NC(=O)[C@H](Cc1ccccc1)NC(=O)[C@@H]1CCCC[C@H]1NC(=O)[C@@H](N)Cc1ccc(O)cc1 | 0.439 |  | 
7 | NC(=O)[C@H](Cc1ccccc1)NC(=O)[C@H](Cc1c[nH]c2ccccc12)NC(=O)[C@@H]1CCCC[C@H]1NC(=O)[C@@H](N)Cc1ccc(O)cc1 | > 10 |  | 
8 | NC(=O)[C@H](Cc1ccccc1)NC(=O)[C@H](Cc1c[nH]c2ccccc12)NC(=O)[C@H]1CCCC[C@H]1NC(=O)[C@@H](N)Cc1ccc(O)cc1 | 2.76 | > 12 | 
9 | NC(=O)[C@H](Cc1ccccc1)NC(=O)[C@H](Cc1ccccc1)NC(=O)[C@H]1CCCC[C@@H]1NC(=O)[C@@H](N)Cc1ccc(O)cc1 | > 10 |  | 
10 | NC(=O)[C@H](Cc1ccccc1)NC(=O)[C@H](Cc1ccccc1)NC(=O)[C@H]1CCC[C@@H]1NC(=O)[C@@H](N)Cc1ccc(O)cc1 | 4.23 |  | 
11 | NC(=O)[C@H](Cc1ccccc1)NC(=O)[C@H](Cc1c[nH]c2ccccc12)NC(=O)[C@H]1CCCC[C@@H]1NC(=O)[C@@H](N)Cc1ccc(O)cc1 | 9.62 |  | 
12 | NC(=O)[C@H](Cc1ccccc1)NC(=O)[C@H](Cc1c[nH]c2ccccc12)NC(=O)[C@@H]1CCCC[C@@H]1NC(=O)[C@@H](N)Cc1ccc(O)cc1 | > 10 |  | 
13 | NC(=O)[C@H](Cc1ccccc1)NC(=O)[C@H](Cc1c[nH]c2ccccc12)NC(=O)[C@@H]1CCC[C@@H]1NC(=O)[C@@H](N)Cc1ccc(O)cc1 | > 10 |  | 
14 | NC(=O)[C@H](Cc1ccccc1)NC(=O)[C@H](Cc1ccccc1)NC(=O)[C@@H]1CCC[C@H]1NC(=O)[C@@H](N)Cc1ccc(O)cc1 | 1.41 |  | 
15 | NC(=O)[C@H](Cc1ccccc1)NC(=O)[C@H](Cc1c[nH]c2ccccc12)NC(=O)[C@H]1CCC[C@H]1NC(=O)[C@@H](N)Cc1ccc(O)cc1 | 1.34 | > 12 | 
16 | NC(=O)[C@H](Cc1ccccc1)NC(=O)[C@H](Cc1c[nH]c2ccccc12)NC(=O)[C@@H]1CCC[C@H]1NC(=O)[C@@H](N)Cc1ccc(O)cc1 | 0.67 |  | 
17 | NC(=O)[C@H](Cc1ccccc1)NC(=O)[C@H](Cc1ccccc1)NC(=O)[C@@H]1CCCN1C(=O)[C@@H](N)Cc1ccc(O)cc1 [ENDOMORPHIN 2] |  |  | 3.8
18 | NC(=O)[C@H](Cc1ccccc1)NC(=O)[C@H](Cc1c[nH]c2ccccc12)NC(=O)[C@@H]1CCCN1C(=O)[C@@H](N)Cc1ccc(O)cc1 [ENDOMORPHIN-1] |  |  | 4.9

Reference: ChEMBL document CHEMBL1155070, “New endomorphin analogues containing alicyclic beta-amino acids: influence on bioactive conformation and pharmacological profile” (J Med Chem, 2008)
